Data on three compounds can be found in PMC6718336 (Proteins, 2019).

In one test the target is Hsp90α S52A (1-236) (Homo sapiens, UniProt P07900, S52A). Put plainly: ITC binding to Hsp90α S52A mutant NTD. The following applies: for C-values / Kd / TΔS / ΔG / ΔH / N: ITC, 298 K; for N: stoichiometry, one-site model; for fold change in affinity, Hsp90α S52A vs wild type Hsp90α: ratio of ITC KD. Put shortly: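 Human Hsp90α NTD (1-236) S52A, N-terminal His-tagged, expressed in E. coli Rosetta (DE3), purified by Ni-NTA then size exclusion. ITC in matched 40 mM HEPES-KOH pH 7.4, 100 mM NaCl, 1% DMSO. 255 or 393 μM protein was injected into 33.0 or 41.8 μM test compound. Wild type was run alike: 503 or 336 μM into 50.7 or 30.1 μM. One-site fit; mean of two titrations ± SEM.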

In a further test the target is Hsp90β NTD (Homo sapiens, UniProt P08238). Kind of test: ITC binding to Hsp90β NTD. The following applies: 298 K; for N: stoichiometry, one-site model. An outline of the steps: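 Human Hsp90β NTD, N-terminal His-tagged, expressed in E. coli Rosetta (DE3), purified by Ni-NTA then size exclusion. ITC in matched 40 mM HEPES-KOH pH 7.4, 100 mM NaCl, 1% DMSO. 891 or 885 μM protein was injected into 93.3 or 97.8 μM test compound in the cell. For ATP/ADP, protein was in the cell and nucleotide in the syringe. One-site fit; mean of two titrations ± SEM.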
Sequence of Hsp90β NTD (P08238 1-221 limits assumed): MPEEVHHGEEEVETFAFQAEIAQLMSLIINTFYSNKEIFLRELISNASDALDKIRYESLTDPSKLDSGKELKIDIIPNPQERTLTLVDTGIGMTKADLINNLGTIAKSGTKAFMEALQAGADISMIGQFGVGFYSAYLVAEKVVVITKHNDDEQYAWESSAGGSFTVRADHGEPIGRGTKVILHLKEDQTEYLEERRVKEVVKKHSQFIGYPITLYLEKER

Test [1] has as its target Hsp90α (1-236) NTD (Homo sapiens, UniProt P07900). Put plainly: ITC binding to Hsp90α NTD. The following applies: ITC, 298 K; for N: stoichiometry, one-site model. Put shortly:
(§1)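 Human Hsp90α residues 1-236, N-terminal His-tagged, expressed in E. coli Rosetta (DE3), purified by Ni-NTA and size exclusion. ITC in matched 40 mM HEPES-KOH pH 7.4, 100 mM NaCl, 1% DMSO. Protein (503 or 336 μM) titrated into test compound (50.7 or 30.1 μM); nucleotides titrated into protein. One-site fit, mean of two titrations ± SEM.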

Test [2] has as its system Hsp90α (1-236) NTD. Put plainly: ITC binding to Hsp90α NTD. Also noted: species or system Human. The following applies: preference for Hsp90α over Hsp90β from ITC KD. An outline of the steps: as §1
The next test relates to Hsp90β. Conditions: competition binding assays; cited from earlier work.

Each structure is given as a SMILES string. Several values for one entry are separate records, joined by “and”; a condition that tells them apart may be missing. Equal values may be shown once.

The Kd is the equilibrium constant for the complex coming apart. Higher therefore signals a looser complex. Take `Nc1ncnc2c1ncn2[C@@H]1O[C@H](COP(=O)(O)OP(=O)(O)O)[C@@H](O)[C@H]1O` [ADP]: on Hsp90α S52A (1-236), the C-values is listed as 16.7 – 18.2, the Kd is 9.06 ± 0.93 µM, the TΔS was -13.0 ± 0.21 kcal/mol and the ΔG was -6.85 ± 0.07 kcal/mol. Moreover, at Hsp90α S52A (1-236), the ΔH was -19.8 ± 0.14 kcal/mol; the N came out at 0.756 ± 0.100; the “fold change in affinity, Hsp90α S52A vs wild type Hsp90α” value is listed as 1.05 ± 0.11 fold. On Hsp90β NTD, the C-values is listed as 6.74 – 14.1; the affinity, expressed as Kd, was 12.4 ± 1.77 µM; the TΔS was -12.9 ± 0.99 kcal/mol; the ΔG is -6.75 ± 0.07 kcal/mol. On Hsp90β NTD, this compound yielded a ΔH of -19.7 ± 0.92 kcal/mol and an N of 0.813 ± 0.042. Moreover, at Hsp90α (1-236) NTD [1], the C-values is reported as 8.40 – 11.1; the dissociation constant (Kd) was 8.6 µM and 8.59 µM; the TΔS is -13.0 ± 0.28 kcal/mol; the ΔG is -6.90 ± 0.00 kcal/mol. For the same compound, on Hsp90α (1-236) NTD [1], the ΔH is -19.9 ± 0.28 kcal/mol and the N came to 0.752 ± 0.014. For the same compound, the “α/β selectivity, KD (ITC)” value in the test on Hsp90α (1-236) NTD [2] is listed as 1.4 ± 0.2 fold.

On to `Nc1ncnc2c1ncn2[C@@H]1O[C@H](COP(=O)(O)OP(=O)(O)OP(=O)(O)O)[C@@H](O)[C@H]1O` [ATP], for which, on Hsp90α S52A (1-236), the C-values is recorded as 1.26 – 1.29, the Kd was 239 ± 0.71 µM, the TΔS is -12.7 ± 0.85 kcal/mol and the ΔG is -4.95 ± 0.07 kcal/mol. Also, on Hsp90α S52A (1-236), the ΔH is -17.7 ± 0.78 kcal/mol; the N is 0.592 ± 0.026; the “fold change in affinity, Hsp90α S52A vs wild type Hsp90α” value is recorded as 1.14 ± 0.12 fold. For the same compound, on Hsp90β NTD, the C-values was 1.00 – 1.19, the Kd amounted to 281 ± 39.6 µM, the TΔS was -12.3 ± 2.55 kcal/mol and the ΔG was -4.90 ± 0.14 kcal/mol. Also, at Hsp90β NTD, the ΔH is -17.2 ± 2.40 kcal/mol and the N stood at 0.707 ± 0.112. In addition, at Hsp90α (1-236) NTD [1], the C-values is given as 1.13 – 1.44, the Kd was 209 ± 21.9 µM, the TΔS is -12.0 ± 1.84 kcal/mol and the ΔG is -5.05 ± 0.07 kcal/mol. On Hsp90α (1-236) NTD [1], this compound gave a ΔH of -17.1 ± 1.77 kcal/mol and an N of 0.691 ± 0.066. Besides, the “α/β selectivity, KD (ITC)” value with Hsp90α (1-236) NTD [2] is recorded as 1.3 ± 0.2 fold.

Turning to `CC(C)c1cc(C(=O)N2Cc3ccccc3C2)c(O)c2cnoc12` [KUNB31], in the test with Hsp90β, the “preference for Hsp90β over Hsp90α” value is recorded as 50 fold.
